Results from ChEMBL document CHEMBL5046273, “Development of a Novel, Small-Molecule Brain-Penetrant Histone Deacetylase Inhibitor That Enhances Spatial Memory Formation in Mice” (J Med Chem, 2022).
The source made the active and inactive calls. The calls are words filed in the database; no cut-off is given here.

Legend:
Histone deacetylase 2 [1] = biological target: T1, Histone deacetylase 2 (Homo sapiens, UniProt Q92769); test: Inhibition of recombinant human full-length HDAC2 incubated for 10 mins by Glo-luminescence assay
T1 sequence (Q92769 whole entry): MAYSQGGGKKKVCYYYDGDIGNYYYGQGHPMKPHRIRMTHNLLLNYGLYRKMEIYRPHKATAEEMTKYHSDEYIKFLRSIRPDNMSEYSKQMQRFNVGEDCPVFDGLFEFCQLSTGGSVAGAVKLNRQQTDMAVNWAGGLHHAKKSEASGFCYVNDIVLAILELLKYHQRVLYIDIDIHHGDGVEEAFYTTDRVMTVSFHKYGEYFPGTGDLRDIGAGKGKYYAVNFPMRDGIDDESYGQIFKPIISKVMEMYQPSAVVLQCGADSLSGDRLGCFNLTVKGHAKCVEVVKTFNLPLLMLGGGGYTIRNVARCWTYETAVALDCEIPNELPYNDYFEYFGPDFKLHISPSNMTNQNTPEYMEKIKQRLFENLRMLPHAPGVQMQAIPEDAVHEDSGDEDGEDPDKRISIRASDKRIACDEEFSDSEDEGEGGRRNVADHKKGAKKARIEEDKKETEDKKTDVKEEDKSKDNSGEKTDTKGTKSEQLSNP
In short: (§1)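 Compounds were serially diluted and incubated with enzyme for 10 min. HDAC-Glo I/II substrate/developer was then added, and luminescence read after 40 min at 23 °C. IC50 from four-parameter fits from two independent titrations, mean ± SD.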

DU-145 = test: Cytotoxicity against human DU-145 cells assessed as reduction in cell viability at 0.00125 to 100 uM incubated for 48 hrs by MTT assay; type: functional, cell-based; settings: dose 0.00125-100 µM
In short: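 DU145 cells in DMEM with 10% FBS were seeded at 14 000 cells/well and allowed to adhere for 24 h. Test agents were diluted from 10 mM DMSO stocks (100, 50, 25 µM; 10, 5, 1.25 nM) and applied in triplicate for 48 h at 37 °C, 5% CO2, with DMSO as vehicle. Read-out was 250 µg/mL MTT for 4 h, DMSO solubilization, and A570 with 690 nm reference. Values normalized to DMSO.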

Histone deacetylase 2 [2] = biological target: T1, Histone deacetylase 2; test: Inhibition of recombinant human full-length HDAC2 preincubated for 20 mins with DTT followed by enzyme addition and measured after 10 mins by Glo-luminescence assay; in short: as §1

IC50 (Histone deacetylase 2 [1]) | IC50 (Histone deacetylase 2 [2]) | SMILES | Activity (DU-145)
105 µM | 25 µM | O=C(CC(O)/C=C/CCSSCC/C=C/C(O)CC(=O)Nc1ccccc1)Nc1ccccc1 (stereo unspecified) | inactive
> 100 µM | 18 µM | CC(C)(C)NC(=O)CC(O)/C=C/CCSSCC/C=C/C(O)CC(=O)NC(C)(C)C (stereo unspecified) | inactive
